Experimental data taken from PMC8556866 (Bioorganic Chemistry, 2021).

Legend:
SARS-CoV-2 Mpro [1] = molecular target: T1, SARS-CoV-2 Mpro (Severe acute respiratory syndrome coronavirus 2, UniProt P0DTD1); test: biochemical; conditions: read-out: %Inhibition @0.3 μM
SARS-CoV-2 Mpro [2] = molecular target: T1, SARS-CoV-2 Mpro; test: HPLC assay for inhibition of Mpro; format: biochemical; conditions: 0.3 μM compound, Mpro 0.2 μM; about 70% hydrolysis with Mpro alone
SARS-CoV-2 virus = format: cell-based; conditions: read-out: IC50 of inhibition of SARS-CoV-2 viral replication
[3] = system: intracellular reactive oxygen species (ROS) in HPAepiC cells; test: Intracellular ROS measurement with DCFH-DA after H2O2; format: cell-based; conditions: 50 μM H2O2 in HPAepiC cells; 10 μM ebselen/EBs, NAC 10 mM
Summary of the method: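 HPAepiC cells were cultured 24 h in 35-mm dishes, exposed to 50 μM H₂O₂ for 1 h and washed three times. They were then given 10 μM test compound for 24 h, with 10 mM NAC as positive control. Cells were loaded with 10 μM DCFH-DA for 30 min at 37 °C in the dark, washed with PBS and imaged confocally (Ex 488 nm, Em 520–570 nm). Relative fluorescence intensity was scored.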

HPAepiC cells = test: ROS-induced cell death; format: cell-based; conditions: 50 μM H2O2 in HPAepiC cells; 10 μM ebselen/EBs, NAC 10 mM, 24 h
Summary of the method: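 HPAepiC cells were exposed to 50 μM H₂O₂ for 1 h, then washed three times with fresh medium. Medium with 10 μM test compound or 10 mM NAC was added for 24 h before cell death was assessed.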

SARS-CoV-2 Mpro [4] = molecular target: T1, SARS-CoV-2 Mpro; format: binding

SMILES	inhibition at 0.3 µM (SARS-CoV-2 Mpro [1])	substrate hydrolysis (SARS-CoV-2 Mpro [2])	IC50 (SARS-CoV-2 virus)	intracellular ROS level (DCFH-DA fluorescence) [3]	ROS induced cell death (HPAepiC cells)	covalent binding to Mpro (peptide modified) (SARS-CoV-2 Mpro [4])
O=c1c2ccccc2[se]n1-c1ccccc1 [Ebselen]	61.2 ± 0.76%	30%	24.6 µM	dramatically decreased	dramatically decreased	identified to bind to ebselen
CC(=O)N[C@@H](CS)C(=O)O [NAC, N-Acetyl-L-cysteine]				scavenged the intracellular ROS	reversed the cytotoxicity induced by ROS	
